Calls of active or inactive are those of the source. The calls are words filed in the database; no cut-off is given here.
Legend:
[1] = biological target: T1, 5-hydroxytryptamine receptor 2C (Homo sapiens) (UniProt P28335); assay: Agonist activity at 5HT2C receptor (unknown origin) expressed in HEK293 cells co-expressing NFAT-RE at 10 uM after 6 to 12 hrs by Bright-Glo luciferase reporter gene assay; format: cell-based
T1 sequence (whole entry): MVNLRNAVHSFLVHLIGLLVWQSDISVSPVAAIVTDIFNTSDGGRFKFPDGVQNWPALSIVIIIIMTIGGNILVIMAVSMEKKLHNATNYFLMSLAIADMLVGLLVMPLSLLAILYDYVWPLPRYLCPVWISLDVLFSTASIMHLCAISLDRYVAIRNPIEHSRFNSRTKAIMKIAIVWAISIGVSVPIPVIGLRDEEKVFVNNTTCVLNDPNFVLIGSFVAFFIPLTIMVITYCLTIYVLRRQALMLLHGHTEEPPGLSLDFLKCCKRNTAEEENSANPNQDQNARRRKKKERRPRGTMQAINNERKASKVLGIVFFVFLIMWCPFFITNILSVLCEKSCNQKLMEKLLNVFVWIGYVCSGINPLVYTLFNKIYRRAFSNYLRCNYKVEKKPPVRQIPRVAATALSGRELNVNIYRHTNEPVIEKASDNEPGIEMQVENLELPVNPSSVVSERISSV
Method in brief: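 Primary screen at 5-HT2C in transiently co-transfected HEK293T (receptor plus NFAT-RE luciferase plasmids, 50,000 cells/well). Compounds tested in triplicate at a final 10 µM in HEPES-buffered HBSS pH 7.4 and incubated 6-12 h. Luminescence read within 5 min of Bright-Glo (1 mg/ml final). Signal normalized to the 5-HT maximal response.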

[2] = biological target: T1, 5-hydroxytryptamine receptor 2C (Homo sapiens); assay: Positive allosteric modulation of 5HT2C receptor (unknown origin) expressed in HEK293 cells co-expressing NFAT-RE assessed as increase in serotonin-induced reponse at 10 uM after 6 to 12 hrs by Bright-Glo luciferase reporter gene assay relative to serotonin; format: cell-based
Method in brief: (§1)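 Transiently co-transfected HEK293T cells expressing 5-HT2A, 5-HT2B or 5-HT2C with NFAT-RE luciferase, 50,000 cells/well. Test compound added first at 10 µM, 1 µM or 100 nM, in triplicate. A 5-HT concentration-response (10 µM to 0.01 nM) followed, then 6-12 h incubation. Bright-Glo luminescence was fitted by non-linear regression, with Emax normalized to 5-HT alone (100%). n=3-4.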

[3] = biological target: T2, 5-hydroxytryptamine receptor 2A (Homo sapiens, UniProt P28223); assay: Positive allosteric modulation of 5HT2A receptor (unknown origin) expressed in HEK293 cells co-expressing NFAT-RE assessed as increase in serotonin-induced reponse after 6 to 12 hrs by Bright-Glo luciferase reporter gene assay; format: cell-based; method in brief: as §1
[4] = biological target: 5HT2B receptor (Homo sapiens, UniProt P41595); assay: Positive allosteric modulation of 5HT2B receptor (unknown origin) expressed in HEK293 cells co-expressing NFAT-RE assessed as increase in serotonin-induced reponse at 1 uM after 6 to 12 hrs by Bright-Glo luciferase reporter gene assay relative to serotonin; format: cell-based; conditions: HEK293 cells expressing 5HT2B receptor and NFAT-RE reporter; method in brief: as §1
[5] = biological target: T1, 5-hydroxytryptamine receptor 2C (Homo sapiens); assay: Positive allosteric modulation of 5HT2C receptor (unknown origin) expressed in HEK293 cells co-expressing NFAT-RE assessed as increase in serotonin-induced reponse at 1 uM after 6 to 12 hrs by Bright-Glo luciferase reporter gene assay relative to serotonin; format: cell-based; method in brief: as §1
[6] = biological target: T1, 5-hydroxytryptamine receptor 2C (Homo sapiens); assay: Agonist activity at 5HT2C receptor (unknown origin) expressed in HEK293 cells co-expressing NFAT-RE after 6 to 12 hrs by Bright-Glo luciferase reporter gene assay; format: cell-based
Method in brief: (§2)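 HEK293T cells transiently co-transfected (PEI) with 0.1 µg/well receptor plasmid (5-HT2A, 5-HT2B or 5-HT2C) plus 0.1 µg/well NFAT-RE luciferase reporter, plated 50,000 cells/well 24 h before treatment. Compounds tested in triplicate from 10 µM down to 0.01 nM in HBSS/20 mM HEPES pH 7.4, incubated 6-12 h. Luminescence read within 5 min of Bright-Glo (1 mg/ml final). RLU fitted by non-linear regression; 5-HT Emax set to 100%.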

[7] = biological target: T3, 5-hydroxytryptamine receptor 2B (Homo sapiens, UniProt P41595); assay: Positive allosteric modulation of 5HT2B receptor (unknown origin) expressed in HEK293 cells co-expressing NFAT-RE assessed as increase in serotonin-induced reponse after 6 to 12 hrs by Bright-Glo luciferase reporter gene assay; format: cell-based; method in brief: as §1
[8] = biological target: T2, 5-hydroxytryptamine receptor 2A; assay: Agonist activity at 5HT2A receptor (unknown origin) expressed in HEK293 cells co-expressing NFAT-RE after 6 to 12 hrs by Bright-Glo luciferase reporter gene assay; format: cell-based; method in brief: as §2
[9] = biological target: T3, 5-hydroxytryptamine receptor 2B; assay: Positive allosteric modulation of 5HT2B receptor (unknown origin) expressed in HEK293 cells co-expressing NFAT-RE assessed as increase in serotonin-induced reponse at 10 uM after 6 to 12 hrs by Bright-Glo luciferase reporter gene assay; format: cell-based; conditions: hek293, 10 µM; method in brief: as §1
[10] = biological target: T4, 5-hydroxytryptamine receptor 2C (Homo sapiens, UniProt P28335); assay: Positive allosteric modulation of 5HT2C receptor (unknown origin) expressed in HEK293 cells co-expressing NFAT-RE assessed as increase in serotonin-induced reponse after 6 to 12 hrs by Bright-Glo luciferase reporter gene assay; format: cell-based; method in brief: as §1
T4 sequence (P28335 whole entry): T1 sequence (whole entry)

[11] = biological target: 5HT2A receptor (Homo sapiens, UniProt P28223); assay: Positive allosteric modulation of 5HT2A receptor (unknown origin) expressed in HEK293 cells co-expressing NFAT-RE assessed as increase in serotonin-induced reponse at 1 uM after 6 to 12 hrs by Bright-Glo luciferase reporter gene assay relative to serotonin; format: cell-based; conditions: HEK293 cells expressing 5HT2A receptor and NFAT-RE reporter; method in brief: as §1
[12] = biological target: T3, 5-hydroxytryptamine receptor 2B; assay: Agonist activity at 5HT2B receptor (unknown origin) expressed in HEK293 cells co-expressing NFAT-RE after 6 to 12 hrs by Bright-Glo luciferase reporter gene assay; format: cell-based; method in brief: as §2
[13] = test system: Rattus norvegicus; assay: Induction of anorexia in Sprague-Dawley rat assessed as suppression of food intake at 2 pmol, icv measured after 3 to 6 hrs; format: functional, organism-based
Method in brief: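 Adult SD rats (150-200 g) on a 12 h light/dark cycle at 22 °C, cannulated in the right ventricle. Rats were fasted 4 h with free access to water, then dosed i.c.v. with 2 pmol/rat (2 µL) in aCSF vehicle; lorcaserin 2 pmol/rat served as positive control. Weighed pellets were given 10 min later, and remaining food plus spillage was weighed at 3, 6 and 24 h; n=4.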

T3 sequence (P41595 whole entry): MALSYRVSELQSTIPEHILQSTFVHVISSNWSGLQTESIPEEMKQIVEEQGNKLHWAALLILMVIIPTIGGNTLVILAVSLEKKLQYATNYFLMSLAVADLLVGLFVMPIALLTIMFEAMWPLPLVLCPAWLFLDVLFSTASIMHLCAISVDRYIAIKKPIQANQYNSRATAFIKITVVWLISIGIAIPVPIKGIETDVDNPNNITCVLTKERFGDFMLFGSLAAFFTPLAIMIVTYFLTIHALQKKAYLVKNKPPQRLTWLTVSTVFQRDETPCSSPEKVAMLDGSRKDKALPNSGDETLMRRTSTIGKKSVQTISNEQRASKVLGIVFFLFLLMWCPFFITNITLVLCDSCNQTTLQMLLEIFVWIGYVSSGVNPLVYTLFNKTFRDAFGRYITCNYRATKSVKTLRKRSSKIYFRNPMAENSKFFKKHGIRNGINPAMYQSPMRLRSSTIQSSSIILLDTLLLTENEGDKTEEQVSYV
T2 sequence (P28223 whole entry): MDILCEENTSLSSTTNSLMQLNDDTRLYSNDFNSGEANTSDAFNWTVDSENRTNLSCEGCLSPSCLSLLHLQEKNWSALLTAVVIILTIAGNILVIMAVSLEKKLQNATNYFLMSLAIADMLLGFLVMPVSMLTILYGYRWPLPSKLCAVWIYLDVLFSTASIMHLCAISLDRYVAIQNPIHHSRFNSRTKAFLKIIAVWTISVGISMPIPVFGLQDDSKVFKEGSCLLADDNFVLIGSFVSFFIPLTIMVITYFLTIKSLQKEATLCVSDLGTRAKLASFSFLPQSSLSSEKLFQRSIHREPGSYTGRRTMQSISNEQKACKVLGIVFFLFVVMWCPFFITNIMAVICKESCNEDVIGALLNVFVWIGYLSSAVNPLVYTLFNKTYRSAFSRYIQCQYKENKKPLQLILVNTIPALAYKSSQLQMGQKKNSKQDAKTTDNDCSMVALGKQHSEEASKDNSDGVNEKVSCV
Chain of 5HT2B receptor (P41595 whole entry): as the sequence (P41595 whole entry) above
Chain of 5HT2A receptor (P28223 whole entry): as the sequence (P28223 whole entry) above

Structure (SMILES) | Activity [1] | Activity [2] | further results
Nc1ncnc2c1ncn2-c1ccc(C(O)C2CC2)cc1 (stereo unspecified) | inactive | inactive | 
CC1(C)O[C@@H]2O[C@H]([C@H]3COC(C)(C)O3)[C@@H](OCc3cn(C(c4ccc(OCc5ccccc5)cc4)C4CC4)nn3)[C@H]2O1 (stereo partly specified) | inactive |  | 
Cc1nc2ccccc2n1-c1ccc(C(O)C2CC2)cc1 (stereo unspecified) | inactive | inactive | 
CCOc1ccc2nc(Nc3ccc(C(=O)C4CC4)cc3)sc2c1 | inactive | inactive | 
Nc1cccc2ncn(-c3ccc(C(=O)C4CC4)cc3)c12 | inactive | inactive | 
Cc1ccc(S(=O)(=O)NCc2cn(C(c3ccc(OCc4ccccc4)cc3)C3CC3)nn2)cc1 (stereo unspecified) | inactive |  | 
CCCCCc1cn(C(c2ccc(OCc3ccccc3)cc2)C2CC2)nn1 (stereo unspecified) | inactive |  | 
O=C(c1ccc(NCCN2CCN(c3ccc(C(=O)C4CC4)cc3)CC2)cc1)C1CC1 | inactive |  | 
OC(c1ccc(-n2cnc3c(NCc4ccccc4)ncnc32)cc1)C1CC1 (stereo unspecified) | inactive | inactive | 
O=C(c1ccc(-n2nnc3ccccc32)cc1)C1CC1 | inactive | inactive | 
O=C(c1ccc(Nc2nc3ccccc3s2)cc1)C1CC1 | inactive | inactive | 
O=C(c1ccc(-n2cnc3ccccc32)cc1)C1CC1 | inactive | inactive | 
C=CCN1CCN(c2ccc(C(=O)C3CC3)cc2)CC1 | inactive | inactive | 
OCc1cn(C(c2ccc(OCc3ccccc3)cc2)C2CC2)nn1 (stereo unspecified) | inactive |  | 
O=C(c1ccc(N2CCN(C(c3ccccc3)c3ccccc3)CC2)cc1)C1CC1 | inactive | inactive | 
Nc1ncnc2c1ncn2-c1ccc(C(=O)C2CC2)cc1 | inactive | inactive | 
O=S(=O)(NCc1cn(C(c2ccc(OCc3ccccc3)cc2)C2CC2)nn1)c1ccc(F)cc1 (stereo unspecified) | inactive |  | 

Structure (SMILES) | Activity [1] | Activity [2] | further results
O=C(c1ccc(OCc2ccccc2)cc1)C1CC1 | inactive |  | 
OC(c1ccc(-n2cnc3ccccc32)cc1)C1CC1 (stereo unspecified) | inactive | inactive | 
COc1cc(C(=O)OCc2cn(C(c3ccc(OCc4ccccc4)cc3)C3CC3)nn2)cc(OC)c1OC (stereo unspecified) | inactive |  | 
Cc1nc2ccccc2n1-c1ccc(C(=O)C2CC2)cc1 | inactive | inactive | 
O=C(c1ccc(N2CCN(Cc3ccc4c(c3)OCO4)CC2)cc1)C1CC1 | inactive | inactive | 
O=[N+]([O-])c1cn(-c2ccc(C(O)C3CC3)cc2)cn1 (stereo unspecified) | inactive | inactive | 
O=C(c1ccc(-n2cnc([N+](=O)[O-])c2)cc1)C1CC1 | inactive | Active | EC50 [3]: 45.7 nM; Emax at 1 µM [4]: 123%; Emax [5]: 140%; Activity [6]: inactive; EC50 [7]: 1.26 nM; Activity [8]: Not Active; Activity [9]: Active; EC50 [10]: 4.17 nM; Emax at 1 µM [11]: 100%; Activity [12]: Not Active
OCCCCc1cn(C(c2ccc(OCc3ccccc3)cc2)C2CC2)nn1 (stereo unspecified) | inactive |  | 
C[C@H]1CNCCc2ccc(Cl)cc21 |  |  | Activity [13]: Active
O=C(c1ccc(-n2cnc3c(NCc4ccccc4)ncnc32)cc1)C1CC1 | inactive | inactive | 
O=C(c1ccc(Nc2nc3ccccc3[nH]2)cc1)C1CC1 | inactive | inactive | 
O=C(c1ccc(NCCCn2ccnc2)cc1)C1CC1 |  | inactive | 
Cc1cccc2sc(Nc3ccc(C(=O)C4CC4)cc3)nc12 | inactive | inactive | 
O=C(c1ccc(Nc2nc3ccc(F)cc3s2)cc1)C1CC1 | inactive | inactive | 
O=C(c1ccc(-n2ccnc2)cc1)C1CC1 | inactive | Active | EC50 [3]: 50.1 nM; Emax at 1 µM [4]: 119%; Emax [5]: 143%; Activity [6]: inactive; EC50 [7]: 1.26 nM; Activity [8]: Not Active; Activity [9]: Active; EC50 [10]: 4.27 nM; Emax at 1 µM [11]: 96%; Activity [12]: Not Active
c1ccc(COc2ccc(C(C3CC3)n3cc(-c4ccccc4)nn3)cc2)cc1 (stereo unspecified) | inactive |  | 
OC(c1ccc(-n2ccnc2)cc1)C1CC1 (stereo unspecified) | inactive | inactive | 
